Test results as given in PMC8349901 (Journal of Peptide Science, 2021).
Non-standard residues stand in square brackets, D forms with d. Residues, ends and D or L forms follow the SMILES beside them. Bip = N[C@@H](Cc1ccc(-c2ccccc2)cc1)C(=O)O

What was measured:
[1] = amino acid; glycine defined as 0; higher π = more hydrophobic; cited from earlier work
[2] = Negative-stain TEM of self-assembled nanoribbon morphology; format: physicochemical; conditions: 0.2 mM peptide, 5% HFIP/water, average of at least 100 measurements; for Nanoribbon width: pH 3–4, room temperature
Outline: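 Peptide, quantified by HPLC peak area against amino-acid-analysis-calibrated curves, dissolved in HFIP and diluted with water to 0.2 mM (5% HFIP, pH 3–4 from residual TFA). Vortexed 1 min, sonicated 5 min. Assembled sample applied to carbon-coated copper grids for 30 s, blotted, stained 2 min with 5% uranyl acetate, and water-washed. Imaged at 80 kV. Dimensions averaged over ≥100 distinct fibrils.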

[3] = Self-assembly kinetics by circular dichroism over 24 h; format: physicochemical; conditions: CD at 0, 1, 2, 4, 12, 24 h; 0.2 mM peptide, 5% HFIP/water, 25°C
Outline: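 Lyophilized peptide, quantified by 215-nm HPLC calibration tied to amino acid analysis, was dissolved in HFIP, then water was added (pH 3–4 from residual TFA). Solutions were vortexed for 1 min and sonicated for 5 min. Spectra were scanned from 260 to 190 nm in a 0.1-mm quartz cell with 1.0-nm step, 1.0-nm bandwidth and 3 s per step, starting immediately after preparation.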

| SMILES | partition coefficient (π) between octanol and water relative to glycine [1] | Nanoribbon width [2] [nm] | Helical pitch ([2]; left-handed helical nanoribbons) [nm] | evolution of CD signal over 24 h (self-assembly kinetics) [3] |
| --- | --- | --- | --- | --- |
| N[C@@H](CCc1ccccc1)C(=O)O [Hph, homophenylalanine] | 2.10 |  |  |  |
| CC(=O)N[C@@H](Cc1ccccc1)C(=O)N[C@@H](CCCCN)C(=O)N[C@@H](Cc1ccccc1)C(=O)N[C@@H](CCC(=O)O)C(=O)N[C@@H](Cc1ccccc1)C(=O)N[C@@H](CCCCN)C(=O)N[C@@H](Cc1ccccc1)C(=O)N[C@@H](CCC(=O)O)C(N)=O [Peptide 1, Ac‐(FKFE)2‐NH2] |  | 8.8 ± 0.8 | 19.1 ± 1.3 |  |
| CC(=O)N[C@@H](Cc1c[nH]c2ccccc12)C(=O)N[C@@H](CCCCN)C(=O)N[C@@H](Cc1c[nH]c2ccccc12)C(=O)N[C@@H](CCC(=O)O)C(=O)N[C@@H](Cc1c[nH]c2ccccc12)C(=O)N[C@@H](CCCCN)C(=O)N[C@@H](Cc1c[nH]c2ccccc12)C(=O)N[C@@H](CCC(=O)O)C(N)=O [Peptide 3, Ac‐(WKWE)2‐NH2] (Ac-WKWEWKWE-NH2) |  | 7.3 ± 1.6 |  | occurring over 24 h |
| CC(=O)N[C@@H](Cc1ccc(-c2ccccc2)cc1)C(=O)N[C@@H](CCCCN)C(=O)N[C@@H](Cc1ccc(-c2ccccc2)cc1)C(=O)N[C@@H](CCC(=O)O)C(=O)N[C@@H](Cc1ccc(-c2ccccc2)cc1)C(=O)N[C@@H](CCCCN)C(=O)N[C@@H](Cc1ccc(-c2ccccc2)cc1)C(=O)N[C@@H](CCC(=O)O)C(N)=O [Peptide 6, Ac‐(BipKBipE)2‐NH2] (Ac-[Bip]K[Bip]E[Bip]K[Bip]E-NH2) |  | 5.5 ± 0.9 |  | no effect on evolution of signal intensity over time |
| CC(=O)N[C@@H](Cc1ccc(-c2ccccc2)cc1)C(=O)N[C@@H](CCCCN)C(=O)N[C@@H](Cc1ccccc1)C(=O)N[C@@H](CCC(=O)O)C(=O)N[C@@H](Cc1ccccc1)C(=O)N[C@@H](CCCCN)C(=O)N[C@@H](Cc1ccccc1)C(=O)N[C@@H](CCC(=O)O)C(N)=O [Peptide 9, Ac‐BipKFEFKFE‐NH2] (Ac-[Bip]KFEFKFE-NH2) |  | 2.9 ± 0.5 |  | intensified dramatically over 24 h |
| N[C@@H](Cc1ccccc1)C(=O)O [Phe, phenylalanine] | 1.79 |  |  |  |
| N[C@@H](Cc1c[nH]c2ccccc12)C(=O)O [Trp, tryptophan] | 2.25 |  |  |  |
